Key:
[1] = Inhibition of Proteus vulgaris CCM 1956 urease by steady state kinetic study
Method in brief: (§1)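 Assay at 30 °C in 3 mM phosphate pH 7.0 with 2-100 mM urea. Ammonia read by Berthelot indophenol at 650 nm. Enzyme-inhibitor preincubated 30 min before urea, or diluted 30-fold from a concentrated mix. Ki* from linear regression, triplicates.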

[2] = Inhibition of Bacillus pasteurii CCM 2056 urease by steady state kinetic study; set-up: species or system Sporosarcina pasteurii; method in brief: as §1
[3] = target: Urease (Helicobacter pylori, UniProt Q0PXQ5); assay: Inhibition of Helicobacter pylori urease
Chain of Urease (Q0PXQ5 whole entry): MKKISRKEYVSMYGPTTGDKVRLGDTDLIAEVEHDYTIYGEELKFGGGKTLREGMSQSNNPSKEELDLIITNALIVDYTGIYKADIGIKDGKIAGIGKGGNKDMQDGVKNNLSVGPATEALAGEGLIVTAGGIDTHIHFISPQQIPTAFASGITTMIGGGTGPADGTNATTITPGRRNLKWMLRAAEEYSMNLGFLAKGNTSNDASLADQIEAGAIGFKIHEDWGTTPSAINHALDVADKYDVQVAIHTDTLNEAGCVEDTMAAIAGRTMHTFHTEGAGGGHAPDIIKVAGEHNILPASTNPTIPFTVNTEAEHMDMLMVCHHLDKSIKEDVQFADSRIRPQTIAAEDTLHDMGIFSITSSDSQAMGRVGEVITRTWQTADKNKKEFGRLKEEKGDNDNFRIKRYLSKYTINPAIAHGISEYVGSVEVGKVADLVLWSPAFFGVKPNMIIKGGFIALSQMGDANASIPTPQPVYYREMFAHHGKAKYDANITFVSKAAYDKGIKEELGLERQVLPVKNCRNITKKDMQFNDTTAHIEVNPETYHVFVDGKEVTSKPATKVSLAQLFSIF

[4] = Inhibition of Klebsiella aerogenes urease

| SMILES | IC50 [1] [µM] | Ki [1] [µM] | IC50 [2] [µM] | Ki [2] [µM] | IC50 [3] [µM] | Ki [4] [µM] |
| --- | --- | --- | --- | --- | --- | --- |
| CP(=O)(O)CNC(=O)[C@@H](N)CO | 342 | 41 | 150 | 37 | – | – |
| CP(=O)(O)CNC(=O)[C@@H](N)Cc1ccccc1 | 754 | 176 | 600 | 215 | – | – |
| CP(O)(=S)CNC(=O)OCc1ccccc1 (configuration not stated) | 158 | 14 | 112 | 17.5 | – | – |
| CC(C)[C@H](N)C(=O)NCP(C)(=O)O | 617 | 208 | 485 | 120 | – | – |
| CP(=O)(O)CNC(=O)[C@@H](N)COCc1ccccc1 | 183 | 32.6 | 80 | 25 | – | – |
| CP(=O)(O)CNC(=O)OCc1ccccc1 | 319 | 65 | 123 | 43 | – | – |
| CP(O)(=S)CNC(=O)CNC(=O)OCc1ccccc1 (configuration not stated) | 3.1 | 0.45 | 1.8 | 0.17 | – | – |
| NCC(=O)NCC(=O)NO | – | – | – | – | 0.79 | – |
| CP(=O)(O)CNC(=O)CN | 86 | 30 | 60 | 21 | – | – |
| CP(=O)(O)CNC(=O)CNC(=O)OCc1ccccc1 | 640 | 178 | 450 | 135 | – | – |
| CC(=O)NO [ACETOHYDROXAMIC ACID] | – | – | – | – | – | 2.6 |
| CP(=O)(O)CN [AMINOMETHYL(METHYL)PHOSPHINIC ACID] | 2530 | 425 | 1100 | 340 | – | – |
| CNCP(C)(=O)O [METHYL((METHYLAMINO)METHYL)PHOSPHINIC ACID] | 153 | 27 | 60 | 18 | – | – |
| NP(N)(=O)Oc1ccccc1 [PHENYL PHOSPHORDIAMIDATE] | – | – | – | 0.0006 | – | – |

Reference: ChEMBL document CHEMBL1140057, “Design, synthesis, and evaluation of novel organophosphorus inhibitors of bacterial ureases” (J Med Chem, 2008)
